pIC50: −log10 of the molar value. Calls of active or inactive are those of the source. No cut-off for these calls is given here.
What was measured:
RAW264.7 [1] = experiment: Immunomodulatory activity in mouse RAW264.7 cells assessed as inhibition of LPS-induced ROS level at 5 uM after 24 hrs by H2DCFDA probe based fluorescence assay relative to control; assay type: functional; conditions: RAW264.7, 24 h
How it was run: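 RAW 264.7 macrophages allowed to adhere 2 h at 37 °C, 5% CO2, then given compounds (5 μM) co-incubated with E. coli serotype 055:B5 LPS (1.0 μg/mL) for 24 h. DCFH-DA then added (final 10 μM) for 10 min at 37 °C. Fluorescence read at 485/518 nm; % reduction of LPS-induced ROS. At least triplicate, mean ± SD.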

RAW264.7 [2] = experiment: Induction of ROS generation in mouse RAW264.7 cells at 5 uM after 24 hrs by H2DCFDA probe based fluorescence assay; assay type: functional, cell-based
How it was run: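 Adhered RAW 264.7 macrophages (2 h, 37 °C, 5% CO2) exposed to compounds at 5 μM without LPS for 24 h, compared with untreated cells. 2,7-Dichlorodihydrofluorescein diacetate added (final 10 μM) for an additional 10 min at 37 °C. Dichlorofluorescein fluorescence measured at λex/λem 485/518 nm. At least triplicate.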

RAW264.7 [3] = experiment: Cytotoxicity against mouse RAW264.7 cells assessed as reduction in cell viability after 24 hrs by MTS assay; assay type: functional, cell-based; conditions: RAW264.7, 24 h
How it was run: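 RAW 264.7 murine macrophages (DMEM, 10% FBS, 37 °C, 5% CO2) seeded 6 × 10^3 cells/well and cultured 2 h. Medium then replaced with compound-containing medium (1.25−10.0 μM range), 24 h exposure. MTS reagent added, formazan read 2 h later at 492 nm with 690 nm background. IC50 reported; at least triplicate, mean ± SD.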

| SMILES | inhibition at 5 µM (RAW264.7 [1]) | Activity (RAW264.7 [2]) | pIC50 (RAW264.7 [3]) |
| --- | --- | --- | --- |
| CCC(C)[C@H](O)[C@@H]1O[C@H]2C[C@H]3[C@@H]4C[C@H](O[C@@H]5O[C@H](C)[C@@H](O)[C@H](O[C@@H]6O[C@H](C)[C@@H](O[C@@H]7O[C@H](CO)[C@@H](O)[C@H](O)[C@H]7O[C@@H]7O[C@H](C)[C@H](O)[C@H](O)[C@H]7O)[C@H](O)[C@H]6O[C@@H]6O[C@H](C)[C@@H](O)[C@H](O)[C@H]6O)[C@H]5O)[C@H]5C[C@@H](OS(=O)(=O)O)CC[C@]5(C)C4=CC[C@]3(C)[C@H]2[C@@]1(C)O (stereo partly specified) | 40% | inactive | – |
| CC(C)CC(=O)C[C@](C)(O)[C@H]1CC[C@H]2[C@@H]3C[C@H](O[C@@H]4O[C@H](C)[C@@H](O)[C@H](O[C@@H]5OC[C@@H](O[C@@H]6O[C@H](CO)[C@H](O)[C@H](O)[C@H]6O[C@@H]6O[C@H](C)[C@H](O)[C@H](O)[C@H]6O)[C@H](O)[C@H]5O[C@@H]5O[C@H](C)[C@@H](O)[C@H](O)[C@H]5O)[C@H]4O)[C@H]4C[C@@H](OS(=O)(=O)O)CC[C@]4(C)C3=CC[C@@]21C | – | inactive | 5.15 |
| CC(C)[C@H](C)[C@@H]1O[C@H]1[C@](C)(O)[C@H]1[C@@H](O)C[C@H]2[C@@H]3C[C@H](O[C@@H]4O[C@H](C)[C@@H](O)[C@H](O[C@@H]5O[C@H](C)[C@@H](O[C@@H]6O[C@H](CO)[C@@H](O)[C@H](O)[C@H]6O[C@@H]6O[C@H](C)[C@H](O)[C@H](O)[C@H]6O)[C@H](O)[C@H]5O[C@@H]5O[C@H](C)[C@@H](O)[C@H](O)[C@H]5O)[C@H]4O)[C@H]4C[C@@H](OS(=O)(=O)O)CC[C@]4(C)C3=CC[C@]12C | – | inactive | 5.19 |
| CC(=O)[C@H]1CC[C@H]2[C@@H]3C[C@H](O[C@@H]4O[C@H](C)[C@@H](O)[C@H](O[C@@H]5OC[C@@H](O[C@@H]6O[C@H](C)[C@@H](O)[C@H](O)[C@H]6O[C@@H]6O[C@H](C)[C@H](O)[C@H](O)[C@H]6O)[C@H](O)[C@H]5O[C@@H]5O[C@H](C)[C@@H](O)[C@H](O)[C@H]5O)[C@H]4O)[C@H]4C[C@@H](OS(=O)(=O)O)CC[C@]4(C)C3=CC[C@]12C | – | inactive | 5.00 to 5.90 |
| CC(=O)[C@H]1CC[C@H]2[C@@H]3C[C@H](O[C@@H]4O[C@H](C)[C@@H](O)[C@H](O[C@@H]5OC[C@@H](O[C@@H]6O[C@H](CO)[C@H](O)[C@H](O)[C@H]6O[C@@H]6O[C@H](C)[C@H](O)[C@H](O)[C@H]6O)[C@H](O)[C@H]5O[C@@H]5O[C@H](C)[C@@H](O)[C@H](O)[C@H]5O)[C@H]4O)[C@H]4C[C@@H](OS(=O)(=O)O)CC[C@]4(C)C3=CC[C@]12C | – | inactive | 5.00 to 5.90 |
| CC(C)=CC[C@H](O)[C@](C)(O)[C@H]1CC[C@H]2[C@@H]3C[C@H](O[C@@H]4O[C@H](C)[C@@H](O)[C@H](O[C@@H]5OC[C@@H](O[C@@H]6O[C@H](C)[C@@H](O)[C@H](O)[C@H]6O[C@@H]6O[C@H](C)[C@H](O)[C@H](O)[C@H]6O)[C@H](O)[C@H]5O[C@@H]5O[C@H](C)[C@@H](O)[C@H](O)[C@H]5O)[C@H]4O)[C@H]4C[C@@H](OS(=O)(=O)O)CC[C@]4(C)C3=CC[C@]12C | – | inactive | – |
| CC(C)C(C)[C@H](O)[C@@H]1O[C@H]2C[C@H]3[C@@H]4C[C@H](O[C@@H]5O[C@H](C)[C@@H](O)[C@H](O[C@@H]6O[C@H](C)[C@@H](O[C@@H]7O[C@H](CO)[C@@H](O)[C@H](O)[C@H]7O[C@@H]7O[C@H](C)[C@H](O)[C@H](O)[C@H]7O)[C@H](O)[C@H]6O[C@@H]6O[C@H](C)[C@@H](O)[C@H](O)[C@H]6O)[C@H]5O)[C@H]5C[C@@H](OS(=O)(=O)O)CC[C@]5(C)C4=CC[C@]3(C)[C@H]2[C@@]1(C)O (stereo partly specified) | – | inactive | 5.00 to 5.90 |
| C[C@H]1O[C@@H](O[C@H]2[C@H](O[C@@H]3CO[C@@H](O[C@@H]4[C@@H](O)[C@H](O[C@H]5C[C@@H]6C(=CC[C@@]7(C)[C@H]6CC[C@@H]7[C@@](C)(O)C(=O)/C=C/C(C)(C)O)[C@@]6(C)CC[C@H](OS(=O)(=O)O)C[C@H]56)O[C@H](C)[C@H]4O)[C@H](O[C@@H]4O[C@H](C)[C@@H](O)[C@H](O)[C@H]4O)[C@H]3O)O[C@H](C)[C@@H](O)[C@@H]2O)[C@H](O)[C@@H](O)[C@H]1O | – | inactive | 5.00 to 5.90 |
| CC(C)CC[C@H](O)[C@](C)(O)[C@H]1CC[C@H]2[C@@H]3C[C@H](O[C@@H]4O[C@H](C)[C@@H](O)[C@H](O[C@@H]5OC[C@@H](O[C@@H]6O[C@H](C)[C@@H](O)[C@H](O)[C@H]6O[C@@H]6O[C@H](C)[C@H](O)[C@H](O)[C@H]6O)[C@H](O)[C@H]5O[C@@H]5O[C@H](C)[C@@H](O)[C@H](O)[C@H]5O)[C@H]4O)[C@H]4C[C@@H](OS(=O)(=O)O)CC[C@]4(C)C3=CC[C@]12C | 28% | inactive | 5.00 to 5.90 |
| CC(C)CC(=O)C[C@](C)(O)[C@H]1CC[C@H]2[C@@H]3C[C@H](O[C@@H]4O[C@H](C)[C@@H](O)[C@H](O[C@@H]5OC[C@@H](O[C@@H]6O[C@H](CO)[C@@H](O)[C@H](O)[C@H]6O[C@@H]6O[C@H](C)[C@H](O)[C@H](O)[C@H]6O)[C@H](O)[C@H]5O[C@@H]5O[C@H](C)[C@@H](O)[C@H](O)[C@H]5O)[C@H]4O)[C@H]4C[C@@H](OS(=O)(=O)O)CC[C@]4(C)C3=CC[C@@]21C | – | inactive | – |
| CC(C)CCC(=O)[C@](C)(O)[C@H]1CC[C@H]2[C@@H]3C[C@H](O[C@@H]4O[C@H](C)[C@@H](O)[C@H](O[C@@H]5OC[C@@H](O[C@@H]6O[C@H](C)[C@@H](O)[C@H](O)[C@H]6O[C@@H]6O[C@H](C)[C@H](O)[C@H](O)[C@H]6O)[C@H](O)[C@H]5O[C@@H]5O[C@H](C)[C@@H](O)[C@H](O)[C@H]5O)[C@H]4O)[C@H]4C[C@@H](OS(=O)(=O)O)CC[C@]4(C)C3=CC[C@@]21C | 55% | inactive | – |

From ChEMBL document CHEMBL4130468, “Furostane Series Asterosaponins and Other Unusual Steroid Oligoglycosides from the Tropical Starfish Pentaceraster regulus” (J Nat Prod, 2017)
